An excerpt weighted towards active compounds, which were near 9.4% of everything screened.
L major viab: Leishmania major promastigote growth inhibition, primary screen. Leishmania major promastigotes, resazurin fluorescence viability. inhibition, % at 10 µM. 9% of 200,000 active; in the data active means inhibition above about 50%;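 further: promastigotes grown with compound for 44 hours at 28 °C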
SKKanGAS inh: S. pyogenes SKKanGAS growth inhibitors in kanamycin, primary screen, streptokinase expression inhibitor project, SKKanGAS strain, BacTiter-Glo luminescence; 6 h; inhibition, % at 7.5 µM; 1.3% of 300,000 active;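 active means mean replicate score, as percent of positive control median, at least 50; inconclusive means mean below 50 but one replicate at or above 50; inactive means mean and every replicate below 50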;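 further: strain carries kanamycin resistance gene driven by streptokinase promoter and grows in 40 µg/ml kanamycin; loss of luminescence reflects streptokinase promoter inhibition or plain growth inhibition; 0% = median of DMSO wells and 100% = positive control at its reference dose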
Beta cell apopt: inhibitors of cytokine-induced beta cell apoptosis, primary screen, luminescence; protection from apoptosis, % (no concentration beside the values); INS-1E cytokine-induced death, ATP luminescence, 48 h; percent of positive-control rescue, neutral wells zero; 0.8% of 300,000 active;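 active means Every replicate reaches about 75%, or at least half do and their mean reaches it too, limit read from the data; inconclusive means At least half of replicates reach the limit but their mean does not; inactive means Under half of replicates reach the limit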;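 further: 0% = cytokine-treated negative control wells and 100% = positive control rescue; higher means more ATP so stronger rescue from cytokine killing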
T cruzi repl: inhibitors of intracellular T. cruzi growth, primary screen, luminescence, NIH3T3 host cells | T. cruzi beta-gal in NIH3T3, 90 h | inhibition, % (test concentration not listed) | 1.4% of 300,000 active;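 active means mean inhibition across valid replicates above about 55%, limit read from the data; inconclusive means mean below that limit but half or more replicates reach it; inactive means mean below it, under half of replicates reach it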;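 further: signal also drops with host cell toxicity which is not excluded here; 0% = plate median of DMSO wells and 100% = zero luminescence signal; higher percent means less beta-gal luminescence so fewer parasites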
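System: Mouse NIH/3T3 fibroblasts infected with β-gal-expressing T. cruzi Tulahuen C4 | Quantity: NIH/3T3 cells, 5,000 per well | Reagent: 5000 reporter trypomastigotes per well | Dosing: Compound pinned at 50 nL/well, DMSO | Schedule: 3 h host attachment, then at least 90 h co-culture | Detection: GalScreen luminescence, 60 min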
Mdm2-MdmX inh: inhibitors of human Mdm2-MdmX association, primary screen, cell-based, luminescence, split luciferase, SaOS-2, uHTS. AID 485346, 2010. 3% of 330,000 active. SaOS-2 split-luciferase Mdm2/MdmX complementation. inhibition, % at 8 µM. Protein Mdm4 (Homo sapiens) + E3 ubiquitin-protein ligase Mdm2 (Homo sapiens), …;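 active means inhibition of at least 50% at 8 µM in the primary screen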
CSC inhib: cancer stem cell viability inhibitors, primary screen, luminescence; inhibition, % at 7.5 µM; AID 2717, 2010; 1.1% of 300,000 active; cancer stem cell-like cells viability; in the data active means inhibition above about 75%; inconclusive means no clear call, values can overlap the other calls; tested in HMLE shEcad cells
* hit, by the source's call; u = inconclusive; x = no result given.

SMILES | L major viab | SKKanGAS inh | Beta cell apopt | T cruzi repl | Mdm2-MdmX inh | CSC inhib
Cc1ccccc1Nc1scc(-c2ccc(Cl)cc2)[n+]1-c1ccccc1C | 35.1 | 3.6 | x | 28.8 | x | x
O=[N+]([O-])c1ccc(O)c(C=Nc2ccc3c(c2)OCO3)c1 | x | 8.5 | 11.8 | -1.4 | -3.6 | -18.6
O=[N+]([O-])c1cc([N+](=O)[O-])c2c(=Nc3ccccc3)n(-c3ccccc3)n(O)c2c1 | 100.3* | 29.6 | 54.4 | 57.7* | 41.5 | -8.5
CCOc1ccc(NC2=C(Cl)C(=O)N(Cc3ccccc3)C2=O)cc1 | 12.3 | 0.1 | 8.2 | -8.8 | 26.7 | -7.7
Cc1ccc(NC(=O)C(NC2CCCc3ccccc32)c2ccccc2)cc1Cl (stereo not given) | 58.3* | -2.0 | 2.1 | 2.1 | 30.4 | 40.1
CCOC(=O)c1sc2nc(CSc3ccccc3)nc(N3CCC(C(N)=O)CC3)c2c1C | 26.7 | 14.5 | -3.9 | 59.2* | 29.7 | 39.1
CN(C)CCN(C(=O)c1ccc(S(=O)(=O)N2CCCC2)cc1)c1nc2ccc(Br)cc2s1 | x | 4.6 | 0.7 | 56.6* | 13.9 | -18.2
CC1=NN(C(N)=S)C(=O)C1N=Nc1c(C)cc(C)cc1C (stereo not given) | 11.7 | 50.7* | 24.1 | -8.0 | -3.8 | -6.9
NS(=O)(=O)c1ccc(Sc2ccc3c(c2)CCC3)nc1 | x | 2.6 | -5.7 | 4.9 | 18.6 | 10.0
CCOC(=O)c1oc2ccc(S(=O)(=O)n3nc(-c4ccccc4)cc3N)cc2c1C | 97.1* | 14.5 | 55.7 | 38.5 | 27.7 | 9.5
CC(C)c1csc(CN2CCN(Cc3ccc(F)c(F)c3)C(CCO)C2)n1 (stereo not given) | 69.7* | 0.8 | -4.7 | 23.0 | 15.1 | -8.4
O=C(OC1CCCCC1)c1ccc(NC(=O)C2CCCCC2)cc1 | 87.2* | 27.3 | 21.6 | 8.5 | -1.9 | -0.5
C=C(C)COc1ccc(-c2[nH]ncc2Oc2ccccc2OC)c(O)c1 | 54.0* | 28.7 | -5.9 | -11.4 | 1.6 | -0.7
O=C(NCc1ccccc1)C1CCCN1C(=O)Nc1ccccc1[N+](=O)[O-] (stereo not given) | x | 1.9 | x | -14.7 | 3.1 | x
CC(C)Sc1cc(N2CCCC2)nc(-c2ccccc2)n1 | 10.4 | 68.6* | 6.7 | 8.6 | 0.2 | 1.9
Cc1cc(C)c(C(=O)C(C)OC(=O)Cn2cnc3c2c(=O)n(C)c(=O)n3C)cc1C (stereo not given) | x | -5.3 | -6.9 | -15.7 | 2.8 | 3.1
CC(C)(C)c1ccc(NNC(=O)C2CCC2)cc1 | x | 40.2 | 108.8* | 12.9 | 0.8 | 26.9
Cc1cccn2c(=O)c3cc(C#N)c(=NC(=O)c4ccncc4)n(CCCOC(C)C)c3nc12 | 61.1* | 12.5 | 11.2 | 20.6 | 0.2 | 9.1
O=C1NC(c2ccccc2)=C(c2nc3ccccc3s2)C(c2ccc(F)cc2)N1 (stereo not given) | 51.0* | 23.8 | 11.8 | 35.5 | 13.9 | 31.8
O=C(O)c1ccc(N/N=C/c2cccc(F)c2)cc1 | 64.9* | 3.3 | -5.2 | -13.7 | -114.0 | -1.0
CCN1CCN(CCOCCOc2ccccc2-c2ccccc2)CC1 | 92.5* | -4.0 | -1.7 | 2.6 | -1.1 | 63.0
CCCOC(=O)c1ccc(Oc2cn[nH]c2-c2ccc(OC)cc2O)cc1 | 84.6* | 59.1* | 0.6 | -21.6 | 8.8 | 103.7*
Cc1sc2nc(CSc3ccccc3)nc(NCCN(C)C)c2c1C | 92.0* | -1.3 | x | 4.9 | 7.6 | 6.7
COc1ccc([C@H]2CC(=O)C=C(c3cc(C)ccc3OC)C2)cc1 | x | x | 5.3 | x | 39.6 | 55.9
Nc1ccc(-c2nc3nc(N)nc(N)c3nc2-c2ccc(N)cc2)cc1 | x | 62.2* | 0.8 | 0.0 | 12.0 | 0.8
SMILES | L major viab | SKKanGAS inh | Beta cell apopt | T cruzi repl | Mdm2-MdmX inh | CSC inhib
O=C(CCc1nnc(CCCCc2ccccc2)o1)NCCc1cccnc1 | 6.9 | -1.3 | 0.0 | 60.4* | -29.6 | -22.4
CCOC(=O)C1CCCN(c2ncnc3c2cnn3-c2ccc(OC)cc2)C1 (stereo not given) | 7.3 | -2.4 | -2.2 | 5.7 | -7.2 | 9.9
O=C(Nc1ccc(Cl)cc1)Nn1cnnc1 | x | -2.8 | x | -2.8 | 19.0 | x
O=C(CN1CCN(S(=O)(=O)c2cccs2)CC1)NCC1CCCCC1 | x | x | -6.2 | x | 2.2 | x
O=C(NC1CCCCC1)C(c1ccncc1)N(C(=O)c1ccco1)c1ccc(F)cc1 (stereo not given) | x | -0.8 | -3.2 | -3.1 | 11.2 | -1.8
Cc1cc(O)c(/C=N/Nc2ccccc2)c(=O)o1 | 75.7* | -0.2 | -7.0 | 11.6 | 12.2 | x
COc1cc(OC)c(/C=N/NC(=O)COc2cccc3cccnc23)c(OC)c1 | x | -1.8 | -0.1 | -6.6 | 7.0 | -4.8
COC(=O)c1cc2occc2n1Cc1c(F)cccc1Cl | 4.0 | x | x | x | x | x
O=C(CSc1nnc(-c2n[nH]c3ccccc23)n1-c1ccccc1)Nc1ccccc1Cl | 60.4* | 11.8 | 15.2 | 10.5 | -2.9 | 5.3
Cc1ccc(-c2csc(N=C(N)N)n2)c(C)c1 | x | -6.0 | 27.5 | 60.1* | -3.9 | -2.9
OCCN(CCO)c1ccc(C(c2ccccc2Cl)c2ccc(N(CCO)CCO)cc2Cl)c(Cl)c1 | -3.3 | 83.3* | -2.6 | 43.8 | 42.4 | 1.9
Cc1cc(C)c(S(=O)(=O)c2ccccc2C)c(Cl)n1 | 100.5* | 0.1 | -8.5 | 54.8* | 12.8 | -6.1
O=C(OCc1nc2ccccc2[n+]([O-])c1C(=O)c1ccccc1)c1cccs1 | 86.4* | -1.1 | -7.3 | 6.2 | -9.2 | -1.2
O=C(CCN1CCc2ccccc2CC1)c1ccc2c(c1)OCCO2 | 88.8* | 1.1 | -30.4 | 5.0 | 16.0 | 37.8
COc1ccccc1-n1cnnc1SCC(=O)NC1CCCC1 | x | x | -6.4 | x | 9.7 | x
Cc1ccccc1OCC(=O)N/N=C/c1cccc2cccnc12 | x | -0.7 | -6.9 | 0.3 | 24.9 | -11.8
CCOC(=O)C1CCN(C(=O)c2ccccc2NS(=O)(=O)c2ccc(F)cc2)CC1 | 52.7* | -6.7 | -1.9 | -11.4 | -5.4 | -1.3
CN(C)CCCOC(=O)c1sc2ccccc2c1Cl | 58.8* | 0.5 | -2.4 | 45.1 | 7.4 | -7.3
O=c1cc(NCCc2ccccc2)c2ccccc2o1 | 21.8 | 1.5 | 22.4 | -12.9 | -1.9 | -11.0
COc1cccc(N=Nc2c(N)[nH]n3c(=O)c4c(nc23)CCCC4)c1 | 73.6* | 16.2 | 21.7 | 4.2 | 17.6 | 17.8
CNC(=S)N/N=C/c1ccc(-c2cccc(C(=O)O)c2)o1 | x | 11.3 | 22.4 | -0.7 | 20.9 | 14.9
C=CCn1c(OCc2ccccc2)n[nH]c1=S | x | 3.4 | -1.5 | 4.0 | -1.4 | -12.3
